Laboratory results taken from ChEMBL document CHEMBL4219229, “Synthesis and antiproliferative activity of derivatives of the phyllanthusmin class of arylnaphthalene lignan lactones” (Bioorg Med Chem, 2018).
pIC50: −log10 of the molar value. Calls of active or inactive are those of the source. The calls are words filed in the database; no cut-off is given here.

Experiments:
[1] = molecular target: DNA topoisomerase 2-alpha (Homo sapiens) (UniProt P11388); test: Inhibition of full-length recombinant human topoisomerase-2alpha expressed in yeast expression system assessed as reduction in enzyme-mediated supercoiled pBR322 DNA relaxation at 50 to 100 uM measured after 15 mins by ethidium bromide staining based agarose gel electrophoresis
Procedure, shortened: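 Topo IIα (125 ng) with 150 ng negatively supercoiled pBR322 and 1 mM ATP in 10 mM Tris-HCl pH 8.0, 50 mM KCl, 50 mM NaCl, 0.1 mM EDTA, 5 mM MgCl₂, 2.5% glycerol, drug in DMSO; started with enzyme, 15 min at 37°C, SDS/EDTA stop. Products resolved on 1% TBE agarose, ethidium bromide stained, imaged under UV.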

OVCAR-3 = test: Cytotoxicity against human OVCAR3 cells measured after 24 to 72 hrs by SRB assay; format: functional, cell-based
Procedure, shortened: (§1)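 Cells from ATCC: HT-29 in RPMI 1640 with 10% FBS and 1% P/S; OVCAR3 in RPMI 1640 with 20% FBS, 1% P/S and 10 µg/mL insulin. Both kept at 37°C in 5% CO₂ and passaged at most 20 times. Seeded at 2,500–5,000 cells/well, attached overnight, then treated 24, 48 or 72 h (DMSO final 0.25%). Fixed, SRB-stained protein read out; normalized to vehicle; IC₅₀ from dose-response curves.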

MDA-MB-231 = test: Cytotoxicity against human MDA-MB-231 cells after 72 hrs by CellTiter96 AQueous one solution cell proliferation assay; format: functional, cell-based; details: MDA-MB-231, 72 h
HT-29 = test: Cytotoxicity against human HT-29 cells measured after 24 to 72 hrs by SRB assay; format: functional, cell-based; procedure, shortened: as §1
K562 = test: Cytotoxicity against human etoposide-sensitive K562 cells after 72 hrs by CellTiter96 AQueous one solution cell proliferation assay; format: functional, cell-based; details: K562, 72 h
Procedure, shortened: (§2)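 K562 and etoposide-resistant K/VP.5 cells (~1/5 topo IIα level) in suspension at 7.5 × 10⁴ cells/ml exposed to DMSO vehicle or serial compound concentrations (final DMSO 0.5%), triplicate wells; 72 hr at 37°C, then MTS reagent 1 hr at 37°C, absorbance 490 nm. IC₅₀ from four-parameter logistic fit; relative resistance = IC₅₀ K/VP.5 ÷ IC₅₀ K562; n = separate-day repeats.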

MDA-MB-435 = test: Cytotoxicity against human MDA-MB-435 cells after 72 hrs by CellTiter96 AQueous one solution cell proliferation assay; format: functional, cell-based; details: MDA-MB-435, 72 h
[2] = Resistance index, ratio of IC50 for human K/VP.5 cells to IC50 for human etoposide-sensitive K562 cells; format: functional; procedure, shortened: as §2
[3] = Cytotoxicity against human K/VP.5 cells after 72 hrs by CellTiter96 AQueous one solution cell proliferation assay; format: functional, cell-based; details: K/VP.5, 72 h; procedure, shortened: as §2
[4] = Selectivity ratio of IC50 for human OVCAR3 cells to IC50 for human HT-29 cells; format: functional
[5] = molecular target: DNA topoisomerase 2-alpha (Homo sapiens) (UniProt P11388); details: 100 uM

Sequence of DNA topoisomerase 2-alpha (Homo sapiens) (P11388 whole entry): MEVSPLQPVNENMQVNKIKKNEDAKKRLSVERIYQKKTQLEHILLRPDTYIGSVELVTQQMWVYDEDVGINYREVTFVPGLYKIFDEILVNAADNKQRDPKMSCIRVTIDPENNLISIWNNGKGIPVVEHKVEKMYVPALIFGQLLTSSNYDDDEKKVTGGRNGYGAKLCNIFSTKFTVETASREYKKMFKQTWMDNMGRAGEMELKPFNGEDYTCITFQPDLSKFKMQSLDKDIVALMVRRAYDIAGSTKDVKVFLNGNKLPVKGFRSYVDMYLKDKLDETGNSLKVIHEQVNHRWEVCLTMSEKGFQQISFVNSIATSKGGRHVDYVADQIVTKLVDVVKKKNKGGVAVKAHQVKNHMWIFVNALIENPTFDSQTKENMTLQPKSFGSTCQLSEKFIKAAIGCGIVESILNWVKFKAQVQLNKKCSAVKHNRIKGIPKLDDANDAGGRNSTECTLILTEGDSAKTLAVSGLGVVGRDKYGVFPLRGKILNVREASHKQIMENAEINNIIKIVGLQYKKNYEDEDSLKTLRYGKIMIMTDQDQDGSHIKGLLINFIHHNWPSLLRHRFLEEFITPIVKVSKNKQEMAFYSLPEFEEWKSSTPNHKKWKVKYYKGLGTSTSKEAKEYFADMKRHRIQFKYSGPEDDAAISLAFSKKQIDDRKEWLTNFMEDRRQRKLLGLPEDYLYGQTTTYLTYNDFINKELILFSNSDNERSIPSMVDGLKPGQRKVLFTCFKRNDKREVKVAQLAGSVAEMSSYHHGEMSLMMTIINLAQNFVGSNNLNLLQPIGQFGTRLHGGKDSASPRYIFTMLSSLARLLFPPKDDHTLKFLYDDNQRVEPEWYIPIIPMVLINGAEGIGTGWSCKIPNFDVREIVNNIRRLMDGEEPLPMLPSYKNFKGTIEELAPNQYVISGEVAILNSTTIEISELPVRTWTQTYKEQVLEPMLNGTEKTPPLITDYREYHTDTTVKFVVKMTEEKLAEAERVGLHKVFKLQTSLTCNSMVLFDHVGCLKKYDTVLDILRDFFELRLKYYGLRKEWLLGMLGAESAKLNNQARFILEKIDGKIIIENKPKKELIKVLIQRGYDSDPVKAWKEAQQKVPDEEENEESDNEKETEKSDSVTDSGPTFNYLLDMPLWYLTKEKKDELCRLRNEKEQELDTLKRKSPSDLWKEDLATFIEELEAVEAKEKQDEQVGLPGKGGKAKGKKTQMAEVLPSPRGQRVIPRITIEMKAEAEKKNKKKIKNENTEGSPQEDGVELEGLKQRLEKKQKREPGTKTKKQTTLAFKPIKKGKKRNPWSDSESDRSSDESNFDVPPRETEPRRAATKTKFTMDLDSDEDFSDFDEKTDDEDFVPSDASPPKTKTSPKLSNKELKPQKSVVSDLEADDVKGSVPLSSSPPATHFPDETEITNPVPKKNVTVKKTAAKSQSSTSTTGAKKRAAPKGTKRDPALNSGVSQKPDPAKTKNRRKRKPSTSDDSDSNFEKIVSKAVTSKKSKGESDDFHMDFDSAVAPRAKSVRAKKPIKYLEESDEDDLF

## COc1cc2c(O[C@@H]3OC[C@H](OC(C)=O)[C@H](OC(C)=O)[C@H]3OC(C)=O)c3c(c(-c4ccc5c(c4)OCO5)c2cc1OC)C(=O)OC3
[1]
  inhibition: Active
OVCAR-3
  pIC50: 6.54
MDA-MB-231
  pIC50: 6.00
HT-29
  pIC50: 6.85
K562
  pIC50: 6.07
MDA-MB-435
  pIC50: 6.85
[2]
  Ratio IC50: 1.08
[3]
  pIC50: 6.04

## COCc1c(C(=O)OC)c(-c2ccc3c(c2)OCO3)c2cc(OC)c(OC)cc2c1O[C@@H]1OC[C@@H](OC)[C@H](OC)[C@H]1OC
OVCAR-3
  pIC50: 6.35
HT-29
  pIC50: 5.77

## COc1cc2c(O[C@@H]3OC[C@H](OC(C)=O)[C@H](OC(C)=O)[C@H]3OC(C)=O)c3c(c(-c4ccc5c(c4)OCO5)c2cc1OC)COC3
OVCAR-3
  pIC50: < 5.00
HT-29
  pIC50: 5.85

## COc1cc2c(O)c3c(c(-c4ccc5c(c4)OCO5)c2cc1OC)C(=O)OC3 [DIPHYLLIN]
K562
  pIC50: 5.62
[2]
  Ratio IC50: 0.97
[3]
  pIC50: 5.64

## COc1cc2c(O[C@@H]3OC[C@H](OC(C)=O)[C@H](OC(C)=O)[C@H]3OC(C)=O)c3c(c(-c4ccc5c(c4)OCO5)c2cc1OC)COC3=O
OVCAR-3
  pIC50: < 5.00
HT-29
  pIC50: 6.33

## COc1cc2c(O[C@H]3OC[C@@H](OC(C)=O)[C@@H](OC(C)=O)[C@@H]3OC(C)=O)c3c(c(-c4ccc5c(c4)OCO5)c2cc1OC)C(=O)OC3
OVCAR-3
  pIC50: 6.43
MDA-MB-231
  pIC50: 5.66
HT-29
  pIC50: 7.34
MDA-MB-435
  pIC50: 6.30

## COc1cc2c(O[C@@H]3OC[C@@H](O)[C@H](O)[C@H]3O)c3c(c(-c4ccc5c(c4)OCO5)c2cc1OC)C(=O)OC3
OVCAR-3
  pIC50: 6.16
HT-29
  pIC50: 5.85

## COc1cc2c(O[C@@H]3OC[C@@H](OC)[C@H](OC)[C@H]3OC)c3c(c(-c4ccc5c(c4)OCO5)c2cc1OC)C(=O)OC3
[1]
  inhibition: Active
OVCAR-3
  pIC50: 5.12
HT-29
  pIC50: 7.74
K562
  pIC50: 6.33
[4]
  Ratio IC50: >400
[2]
  Ratio IC50: 0.91
[3]
  pIC50: 6.37

## COc1cc2c(O[C@@H]3OC[C@H](O)[C@H](O)[C@H]3O)c3c(c(-c4ccc5c(c4)OCO5)c2cc1OC)C(=O)OC3 [ACUTISSIMALIGNAN A]
OVCAR-3
  pIC50: 5.32

## CCOC(=O)c1c(C(=O)OCC)c(-c2ccc3c(c2)OCO3)c2cc(OC)c(OC)cc2c1O[C@@H]1OC[C@H](OC(C)=O)[C@H](OC(C)=O)[C@H]1OC(C)=O
OVCAR-3
  pIC50: < 5.00
HT-29
  pIC50: < 5.00

## COc1cc([C@@H]2c3cc4c(cc3[C@@H](O[C@@H]3O[C@@H]5CO[C@@H](C)O[C@H]5[C@H](O)[C@H]3O)[C@H]3COC(=O)[C@H]23)OCO4)cc(OC)c1O [ETOPOSIDE]
OVCAR-3
  pIC50: 5.54
HT-29
  pIC50: 4.82
[5]
  inhibition: Active
K562
  pIC50: 5.91
[2]
  Ratio IC50: 28.98
[3]
  pIC50: 4.45

## CC(=O)O[C@H]1C(=O)[C@@]2(C)[C@H]([C@H](OC(=O)c3ccccc3)[C@]3(O)C[C@H](OC(=O)[C@H](O)[C@@H](NC(=O)c4ccccc4)c4ccccc4)C(C)=C1C3(C)C)[C@]1(OC(C)=O)CO[C@@H]1C[C@@H]2O [PACLITAXEL]
OVCAR-3
  pIC50: 7.96
HT-29
  pIC50: 7.96

## COc1cc2c(O[C@@H]3O[C@H](COC(C)=O)[C@@H](O[C@@H]4O[C@H](COC(C)=O)[C@H](OC(C)=O)[C@H](OC(C)=O)[C@H]4OC(C)=O)[C@H](OC(C)=O)[C@H]3OC(C)=O)c3c(c(-c4ccc5c(c4)OCO5)c2cc1OC)C(=O)OC3
OVCAR-3
  pIC50: < 5.00
MDA-MB-231
  pIC50: < 5.00
HT-29
  pIC50: 5.70
MDA-MB-435
  pIC50: < 5.00

## COc1cc2c(O[C@@H]3OC[C@H](OC)[C@H](OC)[C@H]3OC)c3c(c(-c4ccc5c(c4)OCO5)c2cc1OC)C(=O)OC3
[1]
  inhibition: inactive
OVCAR-3
  pIC50: 6.09
MDA-MB-231
  pIC50: 6.19
HT-29
  pIC50: 6.89
K562
  pIC50: 5.90
MDA-MB-435
  pIC50: 6.85
[2]
  Ratio IC50: 1.02
[3]
  pIC50: 5.89

## COc1cc2c(O[C@@H]3OC[C@@H](OC(C)=O)[C@H](OC(C)=O)[C@H]3OC(C)=O)c3c(c(-c4ccc5c(c4)OCO5)c2cc1OC)C(=O)OC3
OVCAR-3
  pIC50: 6.24
MDA-MB-231
  pIC50: 5.29
HT-29
  pIC50: 6.80
MDA-MB-435
  pIC50: 6.64
